# Published values of several laboratories.
SMILES,test,test system,setting,endpoint,result
Cc1ncc(C)n2nc(/C=C/c3nc(N4CCCC4)cc(N4CCOCC4)n3)nc12,,"male Fischer 344 rat, plasma","oral, 0.3 mg/kg, 1 h",concentration,50 ng/mL
N=c1c2c(-c3ccccc3)c(-c3ccccc3)n(Cc3ccccc3)c2ncn1[C@H]1CC[C@H](O)CC1,metabolic stability,"mouse, liver microsomes",1 µM,half-life,> 2 h
C[C@H](Cn1cnc2c(N)ncnc21)OCP(=O)(O)OCCCOCCCCCCCCCCCCC#C[Si](C)(C)C.N,metabolic stability,"CD-1 mouse, liver microsomes","3 µM, pH 7.4",half-life,> 2 h
O=C(Nc1cccnn1)N1CCN([C@@H]2CCOc3cc(C(F)(F)F)ccc32)CC1,,"male Sprague-Dawley rat, plasma","oral, 1 mg/kg, 1 h",concentration,125 ng/mL
N#C[C@@H]1CC(F)(F)CN1C(=O)CNC(=O)c1ccnc2ccc(OCCCN3CCN(C(=O)CN4CCN(CC(=O)[O-])CCN(CC(=O)[O-])CC4)CC3)cc12.[18F-].[Al+3],,"rat, stomach","intravenous, 2 h",tracer uptake,1.05 %ID/g
Cc1cc(C)nc(Nc2ncc(C(=O)NCCc3c(C)[nH]c4ccccc34)cn2)c1,metabolic stability,"mouse, liver microsomes",1 µM,half-life,0.0783 h
C[C@H](Cn1cnc2c(N)ncnc21)OCP(=O)(O)OCCCOCCCCCCCCCCCCCC#CC(F)(F)F.N,metabolic stability,"CD-1 mouse, liver microsomes","3 µM, pH 7.4",half-life,> 2 h
CC(C)(C)[C@H](NC(=O)[C@H](CCONC(=N)N)NC(=O)Cc1ccc(CNC(=N)N)cc1)C(=O)N[C@@H](CCONC(=N)N)C(=O)NCc1ccc(C(=N)N)cc1,,"male Sprague-Dawley rat, plasma","intravenous, 1 mg/kg",C0,2080 ng/mL
Cl.Cl.O=C(CCN1CCCCC1)c1ccc(-c2ccc(C(=O)CCN3CCCCC3)cc2)cc1,,"Sprague-Dawley rat, plasma","oral, 100 mg/kg",half-life,8.23 h
